In ChEMBL document CHEMBL2177045, “Chemical subtleties in small-molecule modulation of peptide receptor function: the case of CXCR3 biaryl-type ligands” (J Med Chem, 2012):
Calls of active or inactive are those of the source. The calls are words filed in the database; no cut-off is given here.

Assays:
[1] = molecular target: T1, C-X-C chemokine receptor type 3 (Homo sapiens, UniProt P49682); experiment: Displacement of [125I]CXCL10 from CXCR3 expressed in HEK293 cells; format: cell-based
T1 sequence (P49682 whole entry): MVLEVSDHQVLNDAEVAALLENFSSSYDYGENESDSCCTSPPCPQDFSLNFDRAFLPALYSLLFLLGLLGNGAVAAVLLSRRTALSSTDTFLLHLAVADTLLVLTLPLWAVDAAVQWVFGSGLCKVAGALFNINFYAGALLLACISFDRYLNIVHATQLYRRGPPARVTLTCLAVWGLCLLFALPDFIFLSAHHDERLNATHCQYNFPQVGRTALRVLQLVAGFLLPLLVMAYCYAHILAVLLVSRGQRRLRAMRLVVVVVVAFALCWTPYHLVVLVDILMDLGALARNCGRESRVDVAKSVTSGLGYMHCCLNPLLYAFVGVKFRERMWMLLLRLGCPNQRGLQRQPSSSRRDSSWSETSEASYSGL
Method in brief: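 Competition binding against [125I]CXCL10 using membranes from HEK293 cells stably expressing CXCR3. Affinities reported as pKi; mean ± SEM of at least three independent experiments.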

[2] = molecular target: T1, C-X-C chemokine receptor type 3; experiment: Agonist activity at CXCR3 expressed in HEK293 cells by [35S]GTPgamma binding assay; format: functional, cell-based
Method in brief: (§1)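 Membranes (5 μg/well) from HEK293 cells stably expressing CXCR3, incubated with CXCL11 or ligands. Buffer 50 mM HEPES, 10 mM MgCl2, 100 mM NaCl, pH 7.2, with 3 μM GDP and 300 pM [35S]GTPγS, 1 h at room temperature. Filtered on GF/B, incorporated label counted. Response normalized to CXCL11 (α = 1) to give relative efficacy; mean ± SEM of ≥3 independent experiments.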

[3] = molecular target: T2, C-X-C chemokine receptor type 3 (Homo sapiens) (UniProt P49682); experiment: Agonist activity at CXCR3 expressed in HEK293 cells by [35S]GTPgamma binding assay relative to CXCL11; format: functional, cell-based; method in brief: as §1
T2 sequence (whole entry): T1 sequence (P49682 whole entry)

[4] = molecular target: T2, C-X-C chemokine receptor type 3 (Homo sapiens); experiment: Agonist activity at CXCR3 expressed in HEK293 cells in presence of CXCR3 antagonist (R)-N-(1-(3-(4-ethoxyphenyl)-4-oxo-3,4-dihydropyrido[2,3-d]pyrimidin-2-yl)ethyl)-2-(4-fluoro-3-(trifluoromethyl)phenyl)-N-(pyridin-3-ylmethyl)acetamide by [35S]GTPgamma binding assay; format: functional, cell-based
Method in brief: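 [35S]GTPγS incorporation on membranes (5 μg/well) of HEK293 cells stably expressing CXCR3. Buffer 50 mM HEPES, 10 mM MgCl2, 100 mM NaCl, pH 7.2, 3 μM GDP, 300 pM [35S]GTPγS, 1 h at room temperature. In antagonist mode, antagonist added 30 min before [35S]GTPγS. Read by filtration and counting.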

[5] = molecular target: T2, C-X-C chemokine receptor type 3 (Homo sapiens); experiment: Agonist activity at CXCR3 expressed in HEK293 cells by CRE-luciferase reporter gene assay; format: functional, cell-based
Method in brief: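 HEK293 cells stably expressing CXCR3, transfected with a CRE-luciferase reporter plasmid. Medium swapped for serum-free medium with 0.05% BSA plus ligands for 5 h. Then replaced by luciferin substrate solution (Tris-phosphate pH 7.8, glycerol, Triton X-100, DTT, MgCl2, 825 μM ATP, beetle luciferin) and luminescence read.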

SMILES | Ki [1] [nM] | EC50 [2] [nM] | Ratio [3] | Activity [4] | Activity [5]
COc1ccccc1-c1ccc(C[N+](C)(C)CC2=CC[C@H]3C[C@@H]2C3(C)C)cc1 | 158 | 12600 | 0.36 |  | 
CC1(C)[C@H]2CC=C(C[N+](C)(C)Cc3ccc(Cl)cc3)[C@@H]1C2 |  |  | 0.02 |  | 
CC1(C)[C@H]2CC=C(C[N+](C)(C)Cc3ccc(-c4ccccc4Cl)cc3)[C@@H]1C2 | 100 | 1580 | 0.73 | inactive | 
CC1(C)[C@H]2CC=C(C[N+](C)(C)Cc3ccc(-c4ccccc4O)cc3)[C@@H]1C2 | 2000 |  | 0.07 |  | 
CC1(C)[C@H]2CC=C(C[N+](C)(C)Cc3ccc(-c4cc(Cl)ccc4Cl)cc3)[C@@H]1C2 | 251 | 5010 | 0.64 |  | Active
CC1(C)[C@H]2CC=C(C[N+](C)(C)Cc3ccc4c(c3)Cc3ccccc3-4)[C@@H]1C2 | 398 |  | 0.03 |  | 
CC1(C)[C@H]2CC=C(C[N+](C)(C)Cc3ccc(-c4ccccc4I)cc3)[C@@H]1C2 | 63.1 | 1000 | 0.99 | inactive | Active
CC1(C)[C@H]2CC[C@@H](C[N+](C)(C)Cc3ccc(-c4cccc(Cl)c4)cc3)[C@@H]1C2 | 501 |  | 0.07 |  | 
CC1(C)[C@H]2CC=C(C[N+](C)(C)Cc3ccc(-c4ccccc4)cc3)[C@@H]1C2 | 631 |  | 0.11 |  | 
Cc1cccc(C)c1-c1ccc(C[N+](C)(C)CC2=CC[C@H]3C[C@@H]2C3(C)C)cc1 | 1000 | 7940 | 0.19 |  | 
CC1(C)[C@H]2CC(C[N+](C)(C)Cc3ccc(-c4ccccc4I)cc3)=C[C@@H]1C2 | 200 | 1580 | 1.05 |  | 
CC1(C)[C@@H]2CC=C(C[N+](C)(C)Cc3ccc(-c4cccc(Cl)c4)cc3)[C@H]1C2 | 316 |  | 0.05 |  | 
CC1(C)[C@H]2CC=C(C[N+](C)(C)Cc3ccc(-c4cccc(Br)c4)cc3)[C@@H]1C2 | 200 |  | 0.08 |  | 
CC1(C)[C@H]2CC=C(C[N+](C)(C)Cc3ccc(-c4ccccc4Cl)c(Cl)c3)[C@@H]1C2 | 200 | 794 | 0.3 |  | 
CC1(C)[C@H]2CC=C(C[N+](C)(C)Cc3ccc(-c4cccc(Cl)c4)cc3)[C@@H]1C2 | 251 |  | 0.05 |  | inactive

Continued by falling Ki [1], values first:

Ki [1] [nM] | EC50 [2] [nM] | Ratio [3] | Activity [4] | Activity [5] | SMILES
2510 |  | 0.04 |  |  | CC1(C)[C@H]2CC=C(C[N+](C)(C)Cc3ccccc3)[C@@H]1C2
631 |  | 0.06 |  |  | CC1(C)[C@H]2CC=C(C[N+](C)(C)Cc3ccc(-c4ccccc4)c(Cl)c3)[C@@H]1C2
501 |  | 0.03 |  |  | CC1(C)[C@H]2CC=C(C[N+](C)(C)Cc3ccc(-c4cccc(Cl)c4)c(Cl)c3)[C@@H]1C2
501 |  | 0.07 |  |  | CC1(C)[C@H]2CC(C[N+](C)(C)Cc3ccc(-c4cccc(Cl)c4)cc3)=C[C@@H]1C2
501 | 1260 | 0.2 |  |  | CC1(C)[C@H]2CC=C(C[N+](C)(C)Cc3ccc(-c4ccccc4F)cc3)[C@@H]1C2
398 | 2000 | 0.42 |  |  | CC1(C)[C@H]2CC=C(C[N+](C)(C)Cc3ccc(-c4c(Cl)cccc4Cl)cc3)[C@@H]1C2
398 | 631 | 0.31 |  |  | CC1(C)[C@H]2CC=C(C[N+](C)(C)Cc3ccc(-c4cccc(Cl)c4Cl)cc3)[C@@H]1C2
158 | 1260 | 0.2 |  |  | Cc1ccccc1-c1ccc(C[N+](C)(C)CC2=CC[C@H]3C[C@@H]2C3(C)C)cc1
100 | 1260 | 0.83 |  |  | CC1(C)[C@H]2CC[C@@H](C[N+](C)(C)Cc3ccc(-c4ccccc4I)cc3)[C@@H]1C2
63.1 | 794 | 0.95 |  |  | CC1(C)[C@H]2CC=C(C[N+](C)(C)Cc3ccc(-c4ccccc4Br)cc3)[C@@H]1C2
50.1 | 631 | 0.98 |  |  | CC1(C)[C@@H]2CC=C(C[N+](C)(C)Cc3ccc(-c4ccccc4I)cc3)[C@H]1C2
39.8 |  | 0.96 |  |  | NCCCC[C@H](NC(=O)[C@@H]1Cc2ccccc2CN1C(=O)CCC(=O)c1ccccc1)C(=O)NCC(c1ccccc1)c1ccccc1
10 |  | 0 |  |  | CCOc1ccc(-n2c([C@@H](C)N(Cc3cccnc3)C(=O)Cc3ccc(F)c(C(F)(F)F)c3)nc3ncccc3c2=O)cc1
